Laboratory results taken from ChEMBL document CHEMBL4350961, “Discovery of Pyrrolo[3,2- d]pyrimidin-4-one Derivatives as a New Class of Potent and Cell-Active Inhibitors of P300/CBP-Associated Factor Bromodomain” (J Med Chem, 2019).
Active and inactive are the calls of the source.

Columns and labels:
[1] = biological target: PI3K p110 beta/p85 alpha (Homo sapiens) (UniProt P27986+P42338); experiment: Inhibition of recombinant full-length human PI3K p110beta/p85alpha at 10 uM using phosphatidylinositol-4, 5-bisphosphate as substrate measured after 40 mins by fluorescence assay; format: protein-complex assay
[2] = biological target: Casein kinase I isoform gamma-1 (Homo sapiens) (UniProt Q9HCP0); experiment: Inhibition of recombinant human CK1gamma1 (25 to 355 residues) at 10 uM using KRRRALS(p)VASLPGL as substrate measured after 40 mins in presence of [gamma33P]ATP by scintillation counting method
[3] = biological target: Dual specificity protein kinase CLK2 (Homo sapiens) (UniProt P49760); experiment: Inhibition of recombinant human CLK2 (138 to end residues) at 10 uM using YRRAAVPPSPSLSRHSSPHQS(p)EDEEE as substrate measured after 40 mins in presence of [gamma33P]ATP by scintillation counting method
[4] = system: Proto-oncogene tyrosine-protein kinase receptor Ret (Homo sapiens), P07949 [V804M]; experiment: Inhibition of human Ret V804M mutant (658 to end residues) using KKKVSRSGLYRSPSMPENLNRPR as substrate measured after 40 mins in presence of [gamma33P]ATP by scintillation counting method
Chain of Proto-oncogene tyrosine-protein kinase receptor Ret (Homo sapiens), P07949 [V804M] (P07949 whole entry V804M): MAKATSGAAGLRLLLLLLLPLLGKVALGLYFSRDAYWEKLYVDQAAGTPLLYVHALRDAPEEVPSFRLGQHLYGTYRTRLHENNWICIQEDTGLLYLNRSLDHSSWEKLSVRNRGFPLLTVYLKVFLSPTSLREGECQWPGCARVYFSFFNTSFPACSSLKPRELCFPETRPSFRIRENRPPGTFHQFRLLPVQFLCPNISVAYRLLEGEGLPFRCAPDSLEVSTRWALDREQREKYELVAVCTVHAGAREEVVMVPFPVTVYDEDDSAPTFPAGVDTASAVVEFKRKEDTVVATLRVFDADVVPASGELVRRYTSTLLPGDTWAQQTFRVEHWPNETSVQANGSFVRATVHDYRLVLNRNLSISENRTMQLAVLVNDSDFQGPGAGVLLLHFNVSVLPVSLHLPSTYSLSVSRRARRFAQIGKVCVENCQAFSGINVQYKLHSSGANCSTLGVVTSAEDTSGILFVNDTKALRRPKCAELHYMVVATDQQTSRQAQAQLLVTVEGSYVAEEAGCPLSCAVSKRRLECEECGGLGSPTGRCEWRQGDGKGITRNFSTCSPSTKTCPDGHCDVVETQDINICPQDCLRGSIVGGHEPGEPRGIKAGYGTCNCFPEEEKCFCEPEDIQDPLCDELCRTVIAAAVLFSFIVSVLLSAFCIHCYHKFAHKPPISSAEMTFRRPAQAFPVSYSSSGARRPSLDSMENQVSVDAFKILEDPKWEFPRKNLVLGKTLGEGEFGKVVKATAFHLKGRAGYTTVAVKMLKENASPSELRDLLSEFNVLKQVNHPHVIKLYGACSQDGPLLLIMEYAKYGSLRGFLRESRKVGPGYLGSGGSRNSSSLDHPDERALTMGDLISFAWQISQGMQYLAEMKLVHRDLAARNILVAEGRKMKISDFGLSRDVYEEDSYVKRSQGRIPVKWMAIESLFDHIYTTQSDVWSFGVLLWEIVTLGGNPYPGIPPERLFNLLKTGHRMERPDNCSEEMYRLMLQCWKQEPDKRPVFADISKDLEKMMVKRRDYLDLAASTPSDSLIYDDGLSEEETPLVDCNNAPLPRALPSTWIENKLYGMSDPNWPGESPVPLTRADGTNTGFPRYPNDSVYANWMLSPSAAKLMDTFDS
Method in brief: (§1)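 Kinase panel of 422 kinases screened by Eurofins KinaseProfiler at a single test-compound concentration of 10 µM.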

[5] = biological target: G protein-coupled receptor kinase 5 (Homo sapiens) (UniProt P34947); experiment: Inhibition of recombinant full-length human GRK5 at 10 uM using casein as substrate measured after 40 mins in presence of [gamma33P]ATP by scintillation counting method
[6] = biological target: Activin receptor type-1B (Homo sapiens) (UniProt P36896); experiment: Inhibition of recombinant human ALK4 (150 to end residues) at 10 uM using casein as substrate measured after 40 mins in presence of [gamma33P]ATP by scintillation counting method
Chain of Activin receptor type-1B (Homo sapiens) (P36896 whole entry): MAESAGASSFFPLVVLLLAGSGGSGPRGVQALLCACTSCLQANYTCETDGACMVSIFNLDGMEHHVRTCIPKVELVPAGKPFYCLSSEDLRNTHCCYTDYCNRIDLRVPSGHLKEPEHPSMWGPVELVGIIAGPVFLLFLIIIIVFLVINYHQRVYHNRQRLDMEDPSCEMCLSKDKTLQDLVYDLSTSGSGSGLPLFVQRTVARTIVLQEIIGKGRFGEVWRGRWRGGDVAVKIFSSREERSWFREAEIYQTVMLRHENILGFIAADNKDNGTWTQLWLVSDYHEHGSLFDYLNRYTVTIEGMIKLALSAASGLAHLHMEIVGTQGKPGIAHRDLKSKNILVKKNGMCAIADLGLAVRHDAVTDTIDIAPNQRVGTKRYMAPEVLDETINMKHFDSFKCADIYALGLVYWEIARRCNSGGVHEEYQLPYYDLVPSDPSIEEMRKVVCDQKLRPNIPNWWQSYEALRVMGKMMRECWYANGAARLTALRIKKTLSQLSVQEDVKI

[7] = biological target: [Pyruvate dehydrogenase (acetyl-transferring)] kinase isozyme 4, mitochondrial (Homo sapiens) (UniProt Q16654); experiment: Inhibition of recombinant full-length human PDHK4 at 10 uM using KKKYHGHSMSDPGVSYRT as substrate measured after 40 mins in presence of [gamma33P]ATP by scintillation counting method
Chain of [Pyruvate dehydrogenase (acetyl-transferring)] kinase isozyme 4, mitochondrial (Homo sapiens) (Q16654 whole entry, looked up): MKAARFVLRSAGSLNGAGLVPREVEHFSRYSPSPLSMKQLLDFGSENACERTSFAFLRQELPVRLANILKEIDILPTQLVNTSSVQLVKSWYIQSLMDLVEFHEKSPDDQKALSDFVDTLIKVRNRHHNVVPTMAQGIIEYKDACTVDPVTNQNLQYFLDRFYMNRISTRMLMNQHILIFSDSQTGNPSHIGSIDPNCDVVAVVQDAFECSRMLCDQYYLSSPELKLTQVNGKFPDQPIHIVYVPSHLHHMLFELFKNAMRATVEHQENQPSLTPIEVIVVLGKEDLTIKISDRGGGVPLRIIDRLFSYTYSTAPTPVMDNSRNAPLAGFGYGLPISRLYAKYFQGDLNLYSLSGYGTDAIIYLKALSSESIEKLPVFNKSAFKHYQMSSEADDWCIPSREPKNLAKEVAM

[8] = biological target: Glycogen synthase kinase-3 alpha (Homo sapiens) (UniProt P49840); experiment: Inhibition of recombinant human GSK3alpha (2 to end residues) at 10 uM using phospho GS2 peptide as substrate measured after 40 mins in presence of [gamma33P]ATP by scintillation counting method
Chain of Glycogen synthase kinase-3 alpha (Homo sapiens) (P49840 2-483 limits assumed): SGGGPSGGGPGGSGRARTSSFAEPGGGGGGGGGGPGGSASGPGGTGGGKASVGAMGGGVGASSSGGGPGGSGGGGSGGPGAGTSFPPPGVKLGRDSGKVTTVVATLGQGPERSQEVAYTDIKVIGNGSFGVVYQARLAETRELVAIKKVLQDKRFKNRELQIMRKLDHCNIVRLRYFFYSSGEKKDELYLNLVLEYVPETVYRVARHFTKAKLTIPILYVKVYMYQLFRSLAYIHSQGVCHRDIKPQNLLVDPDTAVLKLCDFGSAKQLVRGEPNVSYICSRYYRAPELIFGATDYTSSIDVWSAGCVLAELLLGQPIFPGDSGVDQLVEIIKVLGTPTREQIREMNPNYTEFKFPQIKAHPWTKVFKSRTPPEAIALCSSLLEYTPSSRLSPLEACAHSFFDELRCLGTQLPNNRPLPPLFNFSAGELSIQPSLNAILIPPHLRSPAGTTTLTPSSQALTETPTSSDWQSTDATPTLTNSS

[9] = system: Angiopoietin-1 receptor (Homo sapiens), Q02763 [Q939H,Q940H,Y897S]; experiment: Inhibition of human Tie2 Q939H/Q940H/Y897S mutant (771 to end residues) using EFPIYDFLPAKKK as substrate measured after 40 mins in presence of [gamma33P]ATP by scintillation counting method
[10] = biological target: Tyrosine-protein kinase TXK (Homo sapiens) (UniProt P42681); experiment: Inhibition of human Txk (256 to end residues) using GEEPLYWSFPAKKK as substrate measured after 40 mins in presence of [gamma33P]ATP by scintillation counting method
[11] = biological target: Mitogen-activated protein kinase 10 (Homo sapiens) (UniProt P53779); experiment: Inhibition of recombinant full-length human JNK3 at 10 uM using peptide substrate measured after 40 mins in presence of [gamma33P]ATP by scintillation counting method
Chain of Mitogen-activated protein kinase 10 (Homo sapiens) (P53779 whole entry): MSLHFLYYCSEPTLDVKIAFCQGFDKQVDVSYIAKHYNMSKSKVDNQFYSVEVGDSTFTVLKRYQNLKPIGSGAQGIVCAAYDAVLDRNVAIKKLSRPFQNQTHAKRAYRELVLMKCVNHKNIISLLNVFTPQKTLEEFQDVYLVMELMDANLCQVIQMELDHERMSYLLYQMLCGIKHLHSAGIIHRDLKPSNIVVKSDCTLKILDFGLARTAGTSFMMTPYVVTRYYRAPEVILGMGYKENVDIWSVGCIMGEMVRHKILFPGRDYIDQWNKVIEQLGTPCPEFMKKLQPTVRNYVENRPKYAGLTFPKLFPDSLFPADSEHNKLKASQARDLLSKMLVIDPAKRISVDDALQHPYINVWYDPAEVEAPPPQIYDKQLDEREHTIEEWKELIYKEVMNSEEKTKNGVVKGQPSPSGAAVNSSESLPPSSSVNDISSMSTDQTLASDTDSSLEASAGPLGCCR

[12] = system: Serine/threonine-protein kinase Sgk1 (Homo sapiens), O00141 [S422D]; experiment: Inhibition of recombinant human SGK S422D mutant (60 to end residues) at 10 uM using GRPRTSSFAEGKK as substrate measured after 40 mins in presence of [gamma33P]ATP by scintillation counting method
[13] = biological target: Serine/threonine-protein kinase ULK3 (Homo sapiens) (UniProt Q6PHR2); experiment: Inhibition of recombinant full-length human ULK3 at 10 uM using casein as substrate measured after 40 mins in presence of [gamma33P]ATP by scintillation counting method
[14] = biological target: Serine/threonine-protein kinase TAO1 (Homo sapiens) (UniProt Q7L7X3); experiment: Inhibition of human TAO1 (1 to 327 residues) using myelin basic protein as substrate measured after 40 mins in presence of [gamma33P]ATP by scintillation counting method
Chain of Serine/threonine-protein kinase TAO1 (Homo sapiens) (Q7L7X3 whole entry, the tested form may be a part): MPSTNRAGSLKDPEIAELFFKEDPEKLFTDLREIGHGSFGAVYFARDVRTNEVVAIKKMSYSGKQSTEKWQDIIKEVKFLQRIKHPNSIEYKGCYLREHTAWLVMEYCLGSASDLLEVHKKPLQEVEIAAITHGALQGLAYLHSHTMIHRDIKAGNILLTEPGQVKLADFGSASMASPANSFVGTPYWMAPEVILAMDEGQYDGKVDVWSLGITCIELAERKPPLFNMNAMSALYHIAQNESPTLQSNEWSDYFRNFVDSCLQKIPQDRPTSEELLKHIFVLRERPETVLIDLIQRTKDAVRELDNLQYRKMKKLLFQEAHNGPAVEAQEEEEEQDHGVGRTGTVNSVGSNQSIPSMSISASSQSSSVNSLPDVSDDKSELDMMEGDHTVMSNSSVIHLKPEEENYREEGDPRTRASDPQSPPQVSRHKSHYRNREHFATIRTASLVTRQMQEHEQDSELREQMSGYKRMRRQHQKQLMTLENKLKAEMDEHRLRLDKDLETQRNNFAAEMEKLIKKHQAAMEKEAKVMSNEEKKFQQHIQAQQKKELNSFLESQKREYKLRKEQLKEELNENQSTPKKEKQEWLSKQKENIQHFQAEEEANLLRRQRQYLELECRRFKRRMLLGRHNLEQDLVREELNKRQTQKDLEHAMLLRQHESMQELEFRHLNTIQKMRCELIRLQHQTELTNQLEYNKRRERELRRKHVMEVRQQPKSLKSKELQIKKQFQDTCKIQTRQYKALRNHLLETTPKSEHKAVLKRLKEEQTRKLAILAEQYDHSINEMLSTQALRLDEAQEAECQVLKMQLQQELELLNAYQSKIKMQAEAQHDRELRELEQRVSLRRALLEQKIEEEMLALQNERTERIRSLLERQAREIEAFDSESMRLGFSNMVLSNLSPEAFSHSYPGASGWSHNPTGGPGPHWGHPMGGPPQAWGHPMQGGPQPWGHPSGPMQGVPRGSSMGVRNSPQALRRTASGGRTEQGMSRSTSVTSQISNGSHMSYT

[15] = biological target: Serine/threonine-protein kinase ICK (Homo sapiens) (UniProt Q9UPZ9); experiment: Inhibition of recombinant human ICK (1 to 312 residues) at 10 uM using RRRFRPASPLRGPPK as substrate measured after 40 mins in presence of [gamma33P]ATP by scintillation counting method
[16] = biological target: Dual specificity mitogen-activated protein kinase kinase 2 (Homo sapiens) (UniProt P36507); experiment: Inhibition of recombinant full-length human MEK2 at 10 uM using MBP as substrate measured after 40 mins in presence of [gamma33P]ATP by scintillation counting method
Chain of Dual specificity mitogen-activated protein kinase kinase 2 (Homo sapiens) (P36507 whole entry): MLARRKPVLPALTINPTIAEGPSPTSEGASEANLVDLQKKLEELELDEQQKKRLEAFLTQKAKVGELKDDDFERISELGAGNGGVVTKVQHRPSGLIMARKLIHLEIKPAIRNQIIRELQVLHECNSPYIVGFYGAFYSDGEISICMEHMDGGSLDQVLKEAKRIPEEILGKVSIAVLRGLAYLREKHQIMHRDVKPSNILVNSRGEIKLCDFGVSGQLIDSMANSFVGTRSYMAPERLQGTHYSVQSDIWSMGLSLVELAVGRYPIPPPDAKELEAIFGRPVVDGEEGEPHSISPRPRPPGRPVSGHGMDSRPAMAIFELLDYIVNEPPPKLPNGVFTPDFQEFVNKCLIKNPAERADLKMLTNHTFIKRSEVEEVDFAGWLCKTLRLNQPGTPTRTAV

[17] = biological target: Wee1-like protein kinase 2 (Homo sapiens) (UniProt P0C1S8); experiment: Inhibition of recombinant full-length human WEE1b at 10 uM using LSNLYHQGKFLQTFCGSPLYRRR as substrate measured after 120 mins in presence of [gamma33P]ATP by scintillation counting method
[18] = system: TGF-beta receptor type-1 (Homo sapiens), P36897 [T204D]; experiment: Inhibition of human TGFBR1 T204D mutant (200 to end residues) using casein as substrate measured after 40 mins in presence of [gamma33P]ATP by scintillation counting method
Chain of TGF-beta receptor type-1 (Homo sapiens), P36897 [T204D] (P36897 whole entry T204D): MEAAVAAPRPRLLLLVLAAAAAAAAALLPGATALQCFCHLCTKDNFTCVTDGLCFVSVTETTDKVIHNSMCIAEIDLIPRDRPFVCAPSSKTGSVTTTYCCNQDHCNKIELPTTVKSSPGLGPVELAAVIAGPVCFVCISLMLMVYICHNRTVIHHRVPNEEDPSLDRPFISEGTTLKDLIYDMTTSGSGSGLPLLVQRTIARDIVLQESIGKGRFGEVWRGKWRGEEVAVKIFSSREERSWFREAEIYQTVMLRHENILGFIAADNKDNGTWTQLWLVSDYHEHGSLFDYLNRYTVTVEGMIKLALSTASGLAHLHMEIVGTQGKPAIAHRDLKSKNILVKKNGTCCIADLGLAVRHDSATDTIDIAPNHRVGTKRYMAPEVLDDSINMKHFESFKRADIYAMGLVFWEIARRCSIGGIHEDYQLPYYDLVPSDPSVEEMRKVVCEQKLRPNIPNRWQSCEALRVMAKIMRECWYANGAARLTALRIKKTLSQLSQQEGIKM

[19] = biological target: Serine/threonine-protein kinase/endoribonuclease IRE1 (Homo sapiens) (UniProt O75460); experiment: Inhibition of recombinant human IRE1 (465 to end residues) at 10 uM using myelin basic protein as substrate measured after 40 mins in presence of [gamma33P]ATP by scintillation counting method
[20] = biological target: CDK17/Cyclin-Y (Homo sapiens) (UniProt Q00537+Q8ND76); experiment: Inhibition of human CDK17/cyclinY at 10 uM using PKSPKARKKL as substrate measured after 120 mins in presence of [gamma33P]ATP by scintillation counting method; format: protein-complex assay; method in brief: as §1
[21] = system: Platelet-derived growth factor receptor alpha (Homo sapiens), P16234 [V561D]; experiment: Inhibition of recombinant human PDGFRalpha V561D mutant (550 to end residues) at 10 uM using GGMEDIYFEFMGGKKK as substrate measured after 40 mins in presence of [gamma33P]ATP by scintillation counting method
[22] = species on record: Mus musculus; experiment: Inhibition of recombinant mouse ARG M982V/A562 mutant (27 to end residues) at 10 uM using EAIYAAPFAKKK as substrate measured after 40 mins in presence of [gamma33P]ATP by scintillation counting method
[23] = biological target: Tyrosine-protein kinase SYK (Homo sapiens) (UniProt P43405); experiment: Inhibition of recombinant full-length human Syk at 10 uM using poly(Glu, Tyr) 4:1 as substrate measured after 120 mins in presence of [gamma33P]ATP by scintillation counting method

Measured: inhibition

CN1C[C@H](Nc2nc3cc[nH]c3c(=O)n2C)C[C@H](c2ccc3c(c2)OCCO3)C1
inactive: all assays above
